ChEMBL document CHEMBL1151472, “In vitro interactions between tacrolimus and azoles against Candida albicans determined by different methods” (2008)
In brackets after ≈: the same amount, converted by molar mass.

What was measured:
Type in all cases: functional
Candida albicans [1] = experiment: Antimicrobial activity against azole-resistant Candida albicans isolate CA135 after 48 hrs by broth microdilution method; details: isolate CA135, 48 h
Method in brief: (§1)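 CLSI M27-A2 broth microdilution was run in RPMI 1640 (pH 7.0, 2% dextrose, 0.165 M MOPS). Inoculum was 2.5 × 10^3 CFU/ml, incubated 35°C for 48 h without shaking. Plates were read visually (0–5 scale) and at OD 492 nm. MIC80 = lowest concentration giving an 80% absorbance decrease vs drug-free control. Triplicate.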

Candida albicans [2] = experiment: Antimicrobial activity against azole-resistant Candida albicans isolate CA16 after 48 hrs by broth microdilution method; details: isolate CA16, 48 h; method in brief: as §1
Candida albicans [3] = experiment: Antimicrobial activity against azole-susceptible Candida albicans isolate CA14 assessed as log reduction in colony count at 1 ug/ml co-treated with calcineurin signaling inhibitor tacrolimus after 48 hrs by time killing test
Method in brief: (§2)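 Time-kill was started at 10^5 CFU/ml, with 10 μg/ml FLC or 1 μg/ml ITR or VRC, alone or with 0.016 μg/ml FK506, and DMSO <1%, at 35°C. At 0, 6, 12, 24 and 48 h, aliquots were serially diluted and plated on Sabouraud agar, then counted after 48 h at 35°C. Triplicate means.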

Candida albicans [4] = experiment: Antimicrobial activity against azole-susceptible Candida albicans isolate CA8 co-treated with calcineurin signaling inhibitor tacrolimus after 48 hrs by microdilution checkerboard technique; details: isolate CA8, 48 h
Method in brief: (§3)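 Checkerboard microdilution in MOPS-buffered RPMI 1640 (pH 7.0, 2% dextrose) with 2.5 × 10^3 CFU/ml for 48 h at 35°C. Final FK506 was 0.002–0.125 μg/ml. Azole finals were FLC 0.125–128 μg/ml, and ITR and VRC 0.008–8 μg/ml. MIC80 is an 80% OD492 decrease vs drug-free control. Interaction was scored by FICI (synergy ≤0.5, antagonism >4) and by ΔE from triplicates.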

Candida albicans [5] = experiment: Antimicrobial activity against azole-resistant Candida albicans isolate CA15 cotreated with calcineurin signaling inhibitor Tacrolimus after 48 hrs by microdilution checkerboard technique; details: isolate CA15, 48 h; method in brief: as §3
Candida albicans [6] = experiment: Antimicrobial activity against azole-susceptible Candida albicans isolate CA12 co-treated with calcineurin signaling inhibitor tacrolimus after 48 hrs by microdilution checkerboard technique; details: isolate CA12, 48 h; method in brief: as §3
Candida albicans [7] = experiment: Antimicrobial activity against azole-resistant Candida albicans isolate CA10 assessed as log reduction in colony count at 1 ug/ml co-treated with calcineurin signaling inhibitor tacrolimus after 48 hrs by time killing test; method in brief: as §2
Candida albicans [8] = experiment: Antimicrobial activity against azole-susceptible Candida albicans isolate CA14 after 48 hrs by broth microdilution method; details: isolate CA14, 48 h; method in brief: as §1
Candida albicans [9] = experiment: Antimicrobial activity against azole-susceptible Candida albicans isolate CA14 assessed as log reduction in colony count at 1 ug/ml co-treated with calcineurin signaling inhibitor tacrolimus after 48 hrs by XTT assay
Method in brief: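 Time-kill assay starting at 10^5 CFU/ml with azole 1 μg/ml plus FK506 0.016 μg/ml at 35°C, with a drug-free control and DMSO <1%. At 48 h, a 100 μl aliquot was mixed with XTT-menadione (XTT 0.5 g/liter in Ringer's lactate, menadione 10 μM final) and incubated in the dark up to 2 h at 35°C. A492 was converted to CFU by standard curve (Y = 4.2610x + 4.2087).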

Candida albicans [10] = experiment: Antimicrobial activity against azole-resistant Candida albicans isolate CA16 cotreated with calcineurin signaling inhibitor Tacrolimus after 48 hrs by microdilution checkerboard technique; details: isolate CA16, 48 h; method in brief: as §3
Candida albicans [11] = experiment: Antimicrobial activity against azole-susceptible Candida albicans isolate CA5 co-treated with calcineurin signaling inhibitor tacrolimus after 48 hrs by microdilution checkerboard technique; details: isolate CA5, 48 h; method in brief: as §3
Candida albicans [12] = experiment: Antimicrobial activity against azole-susceptible Candida albicans isolate CA12 after 48 hrs by broth microdilution method; details: isolate CA12, 48 h; method in brief: as §1
Candida albicans [13] = experiment: Antimicrobial activity against azole-susceptible Candida albicans isolate CA14 co-treated with calcineurin signaling inhibitor tacrolimus after 48 hrs by microdilution checkerboard technique; details: isolate CA14, 48 h; method in brief: as §3
Candida albicans [14] = experiment: Antimicrobial activity against azole-susceptible Candida albicans isolate CA129 co-treated with calcineurin signaling inhibitor tacrolimus after 48 hrs by microdilution checkerboard technique; details: isolate CA129, 48 h; method in brief: as §3
Candida albicans [15] = experiment: Antimicrobial activity against azole-susceptible Candida albicans isolate CA8 after 48 hrs by broth microdilution method; details: isolate CA8, 48 h; method in brief: as §1
Candida albicans [16] = experiment: Antimicrobial activity against azole-resistant Candida albicans isolate CA135 cotreated with calcineurin signaling inhibitor Tacrolimus after 48 hrs by microdilution checkerboard technique; details: isolate CA135, 48 h; method in brief: as §3
Candida albicans [17] = experiment: Antimicrobial activity against azole-resistant Candida albicans isolate CA10 assessed as log reduction in colony count at 1 ug/ml co-treated with calcineurin signaling inhibitor tacrolimus after 48 hrs by XTT assay
Method in brief: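 Same time-kill setup (10^5 CFU/ml start, azole ± 0.016 μg/ml FK506, 35°C). At each time point, aliquots were mixed 1:1 with XTT (0.5 g/liter in Ringer's lactate) plus 10 μM menadione final. Incubation was in the dark for up to 2 h at 35°C, then formazan was read at 492 nm. OD was converted to CFU via a standard curve (Y = 4.2610x + 4.2087). Triplicate.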

Candida albicans [18] = experiment: Antimicrobial activity against azole-resistant Candida albicans isolate CA137 cotreated with calcineurin signaling inhibitor Tacrolimus after 48 hrs by microdilution checkerboard technique; details: isolate CA137, 48 h; method in brief: as §3
Candida albicans [19] = experiment: Antimicrobial activity against azole-susceptible Candida albicans isolate CA129 after 48 hrs by broth microdilution method; details: isolate CA129, 48 h; method in brief: as §1
Candida albicans [20] = experiment: Antimicrobial activity against azole-resistant Candida albicans isolate CA10 after 48 hrs by broth microdilution method; details: isolate CA10, 48 h
Method in brief: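 Broth microdilution per CLSI M27-A2 in RPMI 1640 (pH 7.0, 2% dextrose, 0.165 M MOPS), final inoculum 2.5 × 10^3 CFU/ml; 35°C without shaking for 48 h. Read visually (0–5 scale) and by OD 492 nm; MIC80 = lowest concentration giving 80% drop in absorbance versus drug-free control. Triplicate.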

Candida albicans [21] = experiment: Antimicrobial activity against azole-resistant Candida albicans isolate CA137 after 48 hrs by broth microdilution method; details: isolate CA137, 48 h; method in brief: as §1
Candida albicans [22] = experiment: Antimicrobial activity against azole-resistant Candida albicans isolate CA15 after 48 hrs by broth microdilution method; details: isolate CA15, 48 h; method in brief: as §1
Candida albicans [23] = experiment: Antimicrobial activity against azole-resistant Candida albicans isolate CA10 co-treated with calcineurin signaling inhibitor tacrolimus after 48 hrs by microdilution checkerboard technique; details: isolate CA10, 48 h; method in brief: as §3
Candida albicans [24] = experiment: Antimicrobial activity against azole-susceptible Candida albicans isolate CA5 after 48 hrs by broth microdilution method; details: isolate CA5, 48 h; method in brief: as §1

| SMILES | MIC (Candida albicans [1]) | MIC (Candida albicans [2]) | Activity (Candida albicans [3]) | MIC (Candida albicans [4]) | MIC (Candida albicans [5]) | MIC (Candida albicans [6]) | Activity (Candida albicans [7]) | MIC (Candida albicans [8]) | MIC (Candida albicans [10]) | MIC (Candida albicans [11]) | MIC (Candida albicans [12]) | MIC (Candida albicans [13]) | MIC (Candida albicans [14]) | MIC (Candida albicans [15]) | MIC (Candida albicans [16]) | Activity (Candida albicans [17]) | MIC (Candida albicans [18]) | MIC (Candida albicans [19]) | MIC (Candida albicans [20]) | MIC (Candida albicans [21]) | further results |
| --- | --- | --- | --- | --- | --- | --- | --- | --- | --- | --- | --- | --- | --- | --- | --- | --- | --- | --- | --- | --- | --- |
| CCC(C)n1ncn(-c2ccc(N3CCN(c4ccc(OCC5COC(Cn6cncn6)(c6ccc(Cl)cc6Cl)O5)cc4)CC3)cc2)c1=O (configuration not stated) [ITRACONAZOLE] | 16 µg/mL (≈ 22.7 µM) | 32 µg/mL (≈ 45.3 µM) | 2.13 | 0.008 µg/mL | 0.063 µg/mL | 0.031 µg/mL | 2.12 | 0.063 µg/mL (≈ 0.0893 µM) | 0.016 µg/mL | 0.031 µg/mL | 0.063 µg/mL (≈ 0.0893 µM) | 0.031 µg/mL | 0.031 µg/mL | 0.016 µg/mL (≈ 0.0227 µM) | 0.016 µg/mL | 2.46 | 0.063 µg/mL | 0.063 µg/mL (≈ 0.0893 µM) | 128 µg/mL (≈ 181 µM) | 16 µg/mL (≈ 22.7 µM) | Activity (Candida albicans [9]): 1.4; MIC (Candida albicans [22]): 32 µg/mL (≈ 45.3 µM); MIC (Candida albicans [23]): 0.031 µg/mL; MIC (Candida albicans [24]): 0.031 µg/mL (≈ 0.0439 µM) |
| C[C@@H](c1ncncc1F)[C@](O)(Cn1cncn1)c1ccc(F)cc1F [VORICONAZOLE] | 8 µg/mL (≈ 22.9 µM) | 8 µg/mL (≈ 22.9 µM) | 1.49 | 0.016 µg/mL | 0.008 µg/mL | 0.016 µg/mL | 2.15 | 0.008 µg/mL (≈ 0.0229 µM) | 0.008 µg/mL | 0.016 µg/mL | 0.031 µg/mL (≈ 0.0887 µM) | 0.008 µg/mL | 0.008 µg/mL | 0.008 µg/mL (≈ 0.0229 µM) | 0.016 µg/mL | 2.26 | 0.008 µg/mL | 0.016 µg/mL (≈ 0.0458 µM) | 64 µg/mL (≈ 183 µM) | 8 µg/mL (≈ 22.9 µM) | MIC (Candida albicans [22]): 8 µg/mL (≈ 22.9 µM); MIC (Candida albicans [23]): 0.008 µg/mL; MIC (Candida albicans [24]): 0.016 µg/mL (≈ 0.0458 µM) |
